Source: ChEMBL document CHEMBL4020727, “Synthesis and biological evaluation of largazole zinc-binding group analogs” (Bioorg Med Chem, 2017)

How the values were obtained:
Histone deacetylase 2 = Histone deacetylase 2 (Homo sapiens, UniProt Q92769); test: Inhibition of full length C-terminal FLAG-tagged human HDAC2 expressed in baculovirus infected Sf9 insect cells using BPS HDAC substrate 3 after 30 mins by fluorescence assay
Method in brief: (§1)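 Run by a contract lab. Compound incubated with HDAC enzyme, HDAC substrate, BSA and HDAC buffer, in duplicate, at 37 °C for 30 min. Quenched with HDAC developer, then 15 min at room temperature. Percent activity = (F−Fb)/(Ft−Fb), using blank and solvent-control wells. IC50 from curve fitting.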

Histone deacetylase 8 = molecular target: T1, Histone deacetylase 8 (Homo sapiens, UniProt Q9BY41); test: Inhibition of full length C-terminal His-tagged human HDAC8 expressed in baculovirus infected Sf9 insect cells using BPS HDAC class 2a substrate after 30 mins by fluorescence assay; method in brief: as §1
T1 sequence (Q9BY41 whole entry): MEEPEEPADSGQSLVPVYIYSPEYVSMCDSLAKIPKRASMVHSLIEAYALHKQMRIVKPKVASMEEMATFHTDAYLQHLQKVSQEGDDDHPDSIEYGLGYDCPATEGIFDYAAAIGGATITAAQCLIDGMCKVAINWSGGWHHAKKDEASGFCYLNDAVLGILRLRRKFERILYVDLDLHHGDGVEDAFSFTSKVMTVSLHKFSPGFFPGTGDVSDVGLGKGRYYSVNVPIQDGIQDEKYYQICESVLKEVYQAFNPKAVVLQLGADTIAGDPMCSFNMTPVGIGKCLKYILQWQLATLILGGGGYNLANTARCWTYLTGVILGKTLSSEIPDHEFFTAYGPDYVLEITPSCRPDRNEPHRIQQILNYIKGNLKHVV

[1] = molecular target: T2, Protein deacetylase HDAC6 (Homo sapiens, UniProt Q9UBN7); test: Inhibition of full length N-terminal GST-tagged human HDAC6 expressed in baculovirus infected Sf9 insect cells using HDAC substrate 3 after 30 mins by fluorescence assay; method in brief: as §1
T2 sequence (Q9UBN7 whole entry): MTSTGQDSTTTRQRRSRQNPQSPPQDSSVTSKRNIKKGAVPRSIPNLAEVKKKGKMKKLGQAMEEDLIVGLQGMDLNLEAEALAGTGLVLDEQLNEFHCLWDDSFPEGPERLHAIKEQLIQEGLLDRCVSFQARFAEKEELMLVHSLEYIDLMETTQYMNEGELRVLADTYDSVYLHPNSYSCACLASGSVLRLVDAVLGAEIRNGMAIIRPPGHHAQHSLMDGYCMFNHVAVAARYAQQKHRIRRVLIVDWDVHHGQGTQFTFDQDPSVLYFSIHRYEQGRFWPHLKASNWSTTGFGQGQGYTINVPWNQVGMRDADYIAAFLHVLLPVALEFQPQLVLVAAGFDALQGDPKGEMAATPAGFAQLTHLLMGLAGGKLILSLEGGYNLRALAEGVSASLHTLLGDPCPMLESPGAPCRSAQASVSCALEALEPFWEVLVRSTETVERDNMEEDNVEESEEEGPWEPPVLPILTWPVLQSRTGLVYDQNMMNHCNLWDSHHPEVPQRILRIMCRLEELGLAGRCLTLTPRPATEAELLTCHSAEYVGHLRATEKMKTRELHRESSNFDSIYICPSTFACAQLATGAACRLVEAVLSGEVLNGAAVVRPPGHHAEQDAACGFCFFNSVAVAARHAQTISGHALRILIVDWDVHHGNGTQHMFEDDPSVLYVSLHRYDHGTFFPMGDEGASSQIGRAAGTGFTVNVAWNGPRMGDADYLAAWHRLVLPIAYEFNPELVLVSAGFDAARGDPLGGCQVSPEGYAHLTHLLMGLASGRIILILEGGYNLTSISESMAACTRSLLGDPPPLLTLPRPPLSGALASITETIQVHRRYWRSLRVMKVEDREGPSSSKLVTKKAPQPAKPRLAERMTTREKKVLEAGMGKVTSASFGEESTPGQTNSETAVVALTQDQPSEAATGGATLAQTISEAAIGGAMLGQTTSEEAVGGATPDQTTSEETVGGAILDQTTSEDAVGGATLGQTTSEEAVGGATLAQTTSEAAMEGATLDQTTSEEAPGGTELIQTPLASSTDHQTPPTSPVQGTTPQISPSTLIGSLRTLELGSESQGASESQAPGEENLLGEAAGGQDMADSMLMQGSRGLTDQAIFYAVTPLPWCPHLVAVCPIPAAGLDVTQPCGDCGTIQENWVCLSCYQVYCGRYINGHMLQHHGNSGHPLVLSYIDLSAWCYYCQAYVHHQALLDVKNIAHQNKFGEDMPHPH

[2] = molecular target: Histone deacetylase 3/Nuclear receptor corepressor 2 (HDAC3/NCoR2) (Homo sapiens, UniProt O15379); test: Inhibition of full length human C-terminal His-tagged HDAC3/N-terminal GST-tagged NCOR2 (395 to 489 residues) expressed in baculovirus infected Sf9 insect cells using BPS HDAC substrate 3 after 30 mins by fluorescence assay
Method in brief: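 Run by a contract lab. Compound incubated with HDAC enzyme, substrate, bovine serum albumin and HDAC buffer in duplicate for 30 min at 37 °C. Activity taken as (F−Fb)/(Ft−Fb) against blank and solvent control wells; IC50 from curve fitting.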

Homo sapiens = species: Homo sapiens; test: Inhibition of class 1 HDAC in human HCT116 cells assessed as hyperacetylation of histone H3 (Lys9/14) measured at 8 hrs post treatment by immunoblot analysis; type: cell-based
Method in brief: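 Cells in DMEM/10% FBS; 4 × 10^5 cells seeded in 60-mm dishes overnight, then treated for 8 h with 0–10 μM (final) compound or vehicle (1% EtOH). Whole-cell lysates loaded at equal protein (BCA), run on SDS-PAGE, blotted to PVDF and probed with anti-acetyl histone H3 (Lys9/14); β-actin also probed. Chemiluminescent detection.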

Chain of Histone deacetylase 2 (Q92769 whole entry): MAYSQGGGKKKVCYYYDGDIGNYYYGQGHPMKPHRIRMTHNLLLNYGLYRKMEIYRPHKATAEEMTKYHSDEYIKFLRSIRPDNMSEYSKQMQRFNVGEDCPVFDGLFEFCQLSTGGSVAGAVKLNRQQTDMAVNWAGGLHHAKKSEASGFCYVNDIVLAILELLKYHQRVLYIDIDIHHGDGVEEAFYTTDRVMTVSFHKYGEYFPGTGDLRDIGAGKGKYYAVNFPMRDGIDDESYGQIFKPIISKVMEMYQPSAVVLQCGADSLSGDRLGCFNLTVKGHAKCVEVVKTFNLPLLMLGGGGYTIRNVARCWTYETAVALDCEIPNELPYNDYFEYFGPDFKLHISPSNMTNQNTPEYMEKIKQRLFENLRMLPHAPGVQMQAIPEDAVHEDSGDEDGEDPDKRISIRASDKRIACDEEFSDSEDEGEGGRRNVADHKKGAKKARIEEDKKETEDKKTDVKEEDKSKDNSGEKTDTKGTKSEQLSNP
Chain of Histone deacetylase 3/Nuclear receptor corepressor 2 (HDAC3/NCoR2) (O15379 whole entry, the tested form may be a part): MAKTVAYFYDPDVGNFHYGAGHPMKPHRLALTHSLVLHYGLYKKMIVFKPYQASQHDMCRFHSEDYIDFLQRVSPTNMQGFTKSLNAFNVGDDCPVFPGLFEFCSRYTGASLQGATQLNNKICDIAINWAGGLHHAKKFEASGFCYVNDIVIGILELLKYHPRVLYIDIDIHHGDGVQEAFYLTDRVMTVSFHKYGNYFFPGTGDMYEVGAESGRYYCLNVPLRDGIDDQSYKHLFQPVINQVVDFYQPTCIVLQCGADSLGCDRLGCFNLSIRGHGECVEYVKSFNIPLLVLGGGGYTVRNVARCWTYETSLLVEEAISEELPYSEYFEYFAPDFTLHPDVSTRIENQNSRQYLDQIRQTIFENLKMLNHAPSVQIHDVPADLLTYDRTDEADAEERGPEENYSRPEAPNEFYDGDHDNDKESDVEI
Chain of Histone deacetylase 3/Nuclear receptor corepressor 2 (HDAC3/NCoR2) (Q9Y618 whole entry, further chain, the tested form may be a part): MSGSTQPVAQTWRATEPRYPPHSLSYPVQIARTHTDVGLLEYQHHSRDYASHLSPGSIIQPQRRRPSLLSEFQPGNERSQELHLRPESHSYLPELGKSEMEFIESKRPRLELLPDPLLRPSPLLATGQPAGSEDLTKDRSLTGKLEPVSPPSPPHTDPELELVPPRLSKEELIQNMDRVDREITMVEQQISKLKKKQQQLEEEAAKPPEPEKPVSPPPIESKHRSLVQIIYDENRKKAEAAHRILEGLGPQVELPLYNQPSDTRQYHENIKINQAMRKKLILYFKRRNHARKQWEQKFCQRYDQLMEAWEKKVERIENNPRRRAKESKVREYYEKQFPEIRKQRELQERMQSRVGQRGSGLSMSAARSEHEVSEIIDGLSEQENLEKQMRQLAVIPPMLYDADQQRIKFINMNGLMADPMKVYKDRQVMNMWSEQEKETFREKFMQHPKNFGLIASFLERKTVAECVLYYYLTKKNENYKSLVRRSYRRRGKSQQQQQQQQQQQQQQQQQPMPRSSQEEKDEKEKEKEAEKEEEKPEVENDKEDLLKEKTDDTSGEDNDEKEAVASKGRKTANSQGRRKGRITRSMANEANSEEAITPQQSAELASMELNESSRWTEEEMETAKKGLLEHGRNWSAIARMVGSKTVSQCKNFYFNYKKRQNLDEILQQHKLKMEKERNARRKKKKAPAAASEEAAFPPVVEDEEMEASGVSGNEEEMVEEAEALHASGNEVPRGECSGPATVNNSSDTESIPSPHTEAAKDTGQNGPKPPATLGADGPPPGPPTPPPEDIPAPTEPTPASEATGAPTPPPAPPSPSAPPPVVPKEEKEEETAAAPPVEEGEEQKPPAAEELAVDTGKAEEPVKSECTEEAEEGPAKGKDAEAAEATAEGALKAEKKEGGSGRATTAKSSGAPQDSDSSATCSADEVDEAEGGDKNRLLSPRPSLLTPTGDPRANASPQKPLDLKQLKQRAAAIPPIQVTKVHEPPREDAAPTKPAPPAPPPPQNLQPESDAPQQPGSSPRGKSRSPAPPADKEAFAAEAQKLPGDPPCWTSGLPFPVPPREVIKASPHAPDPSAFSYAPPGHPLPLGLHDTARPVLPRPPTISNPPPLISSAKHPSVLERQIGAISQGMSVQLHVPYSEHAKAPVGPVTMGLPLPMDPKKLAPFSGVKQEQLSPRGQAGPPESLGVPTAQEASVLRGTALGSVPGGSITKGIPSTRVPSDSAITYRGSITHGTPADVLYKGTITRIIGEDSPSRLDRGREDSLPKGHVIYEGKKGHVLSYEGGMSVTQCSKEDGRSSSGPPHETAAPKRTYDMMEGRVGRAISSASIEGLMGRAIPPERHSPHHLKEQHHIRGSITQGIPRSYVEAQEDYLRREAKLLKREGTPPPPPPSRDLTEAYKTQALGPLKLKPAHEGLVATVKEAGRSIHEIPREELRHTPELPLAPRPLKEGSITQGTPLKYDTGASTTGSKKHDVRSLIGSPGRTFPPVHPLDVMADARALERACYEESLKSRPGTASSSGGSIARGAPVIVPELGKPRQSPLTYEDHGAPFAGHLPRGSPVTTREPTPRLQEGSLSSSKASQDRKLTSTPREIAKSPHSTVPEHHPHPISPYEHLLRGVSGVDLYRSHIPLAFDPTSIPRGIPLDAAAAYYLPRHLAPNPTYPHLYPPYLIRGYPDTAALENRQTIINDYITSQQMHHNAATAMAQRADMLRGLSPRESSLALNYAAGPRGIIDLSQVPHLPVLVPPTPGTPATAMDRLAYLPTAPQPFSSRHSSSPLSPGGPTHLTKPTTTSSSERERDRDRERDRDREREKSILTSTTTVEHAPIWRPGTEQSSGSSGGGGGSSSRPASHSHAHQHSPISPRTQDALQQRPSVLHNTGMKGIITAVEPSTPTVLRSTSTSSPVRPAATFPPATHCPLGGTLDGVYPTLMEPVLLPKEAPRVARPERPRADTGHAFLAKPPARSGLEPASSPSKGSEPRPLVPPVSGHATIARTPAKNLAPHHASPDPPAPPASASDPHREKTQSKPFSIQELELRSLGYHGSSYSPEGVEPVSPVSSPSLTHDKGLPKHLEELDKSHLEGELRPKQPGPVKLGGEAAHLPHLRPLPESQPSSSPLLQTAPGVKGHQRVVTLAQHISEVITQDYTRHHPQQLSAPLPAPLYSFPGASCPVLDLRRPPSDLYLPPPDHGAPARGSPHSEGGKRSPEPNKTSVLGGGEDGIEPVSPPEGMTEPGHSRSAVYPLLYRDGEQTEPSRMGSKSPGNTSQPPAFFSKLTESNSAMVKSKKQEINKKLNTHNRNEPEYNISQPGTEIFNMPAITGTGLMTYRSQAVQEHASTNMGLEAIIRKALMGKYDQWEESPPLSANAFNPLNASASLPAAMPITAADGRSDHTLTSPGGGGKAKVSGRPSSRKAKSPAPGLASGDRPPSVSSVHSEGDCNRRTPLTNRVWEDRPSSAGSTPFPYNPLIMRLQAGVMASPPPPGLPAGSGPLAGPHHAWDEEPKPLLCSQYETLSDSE

SMILES | IC50 (Histone deacetylase 2) | IC50 (Histone deacetylase 8) | IC50 [1] | IC50 [2] | inhibition (Homo sapiens)
CC(C)[C@@H]1NC(=O)[C@]2(C)CSC(=N2)c2csc(n2)CNC(=O)C[C@@H](/C=C/CCC(=O)NO)OC1=O | 69 nM | 3500 nM | 600 nM | 29 nM | Dose-dependent effect
CC(C)[C@@H]1NC(=O)[C@]2(C)CSC(=N2)c2csc(n2)CNC(=O)C[C@@H](/C=C/CCSCCS)OC1=O | 90 nM | 9600 nM | 2800 nM | 43 nM | Dose-dependent effect
